Test results: ChEMBL document CHEMBL3853326, “Proteolytically Stable Foldamer Mimics of Host-Defense Peptides with Protective Activities in a Murine Model of Bacterial Infection” (J Med Chem, 2016)
Converted amounts (≈) assume the structure as drawn. The source made the active and inactive calls.

Key:
Bacillus anthracis [1] = test: Bactericidal activity against germinated spore form of Bacillus anthracis 9602P assessed as colony forming units after 30 mins; format: functional; settings: 0.5 h
Bacillus anthracis [2] = test: Bactericidal activity against encapsulated Bacillus anthracis 9602P assessed as reduction in colony forming units after 30 mins; format: functional; settings: 0.5 h
Bacillus anthracis [3] = test: Bactericidal activity against nonencapsulated Bacillus anthracis 9602PR assessed as reduction in colony forming units after 30 mins; format: functional; settings: 0.5 h
Bacillus anthracis [4] = test: Time required for 50 % bactericidal activity against germinating spore form of Bacillus anthracis 9602P at 10 ug/ml; format: functional
Bacillus anthracis [5] = test: Time required for 50 % bactericidal activity against encapsulated Bacillus anthracis 9602P at 10 ug/ml; format: functional
Bacillus anthracis [6] = test: Time required for 50 % bactericidal activity against nonencapsulated Bacillus anthracis 9602PR at 10 ug/ml; format: functional
Bacillus anthracis [7] = test: Time required for 95 % bactericidal activity against encapsulated Bacillus anthracis 9602P at 10 ug/ml; format: functional
[8] = Cytotoxicity against mouse RAW264.7 cells assessed as reduction in cell viability after 4 hrs by MTT assay; format: toxicity; settings: read-out: LC50
Outline: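 RAW 264.7 murine macrophages (2 × 10^5 cells per well) were incubated with increasing compound concentrations for 4 h. Viability was read by MTT assay. The dose causing 50% cell lethality was reported as mean ± SEM, n = 3.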

[9] = Selectivity ratio of LC50 for mouse RAW 264.7 cells to ratio of EC50 for germinating spore form of Bacillus anthracis 9602P; format: ADME; settings: RAW264.7 cells, read-out: Selectivity Index
[10] = Stability assessed as trypsin (unknown origin)-mediated compound degradation after 24 hrs by HPLC analysis; format: ADME; settings: human
[11] = Stability assessed as chymotrypsin(unknown origin)-mediated compound degradation after 24 hrs by HPLC analysis; format: ADME; settings: human
[12] = Stability assessed as Streptomyces griseus pronase E-mediated compound degradation after 24 hrs by HPLC analysis; format: ADME
[13] = Primary phase half life in BALB/c mouse at 100ug, iv as bolus administration by liquid scintillation counting; format: ADME, organism-based; settings: in vivo
Outline: (§1)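 Conscious BALB/c mice got one iv bolus of [3H]-labelled oligourea (0.5 × 10^6 cpm per 100 μg, 5.8 × 10−2 μmol) in PBS. Blood (10–20 μL) was drawn from the retro-orbital sinus at 0.6, 2, 3.5, 5.5, 8.7, 15 and 240 min and counted by liquid scintillation. PK was fitted by a two-compartment iv bolus model; n = 2 mice.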

[14] = Terminal half life in BALB/c mouse at 100ug, iv as bolus administration by liquid scintillation counting; format: ADME, organism-based; settings: in vivo; outline: as §1
[15] = Drug excretion in BALB/c mouse urinary bladder at 100ug, iv as bolus administration after 240 mins by liquid scintillation counting; format: ADME, organism-based; settings: in vivo, 4 h; outline: as §1
[16] = Plasma protein binding in CD1 mouse at 10 uM after 4 hrs by HPLC/MS/MS analysis; format: ADME, cell-free; settings: read-out: PPB
Outline: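 Binding was measured by equilibrium dialysis against CD-1 mouse plasma.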

[17] = Drug uptake in BALB/c mouse kidney cortex at 100 ug/ml, iv after 4 to 48 hrs by high resolution beta radiometric imaging analysis; format: ADME, organism-based; settings: in vivo
Outline: (§2)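 BALB/c mice got 100 μg (5 μCi) tritiated compound iv in PBS. At 4, 30 and 48 h the mice were anaesthetised with halothane and frozen in isopentane/dry ice at −80 °C. Whole-body sagittal cryosections (20 μm, cut at −25 °C) were exposed 40 h on a β-imager. Counts per mm2 were read by image analysis, with a muscle-area detection threshold. Values are mean ± SD of 2–6 determinations.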

[18] = Drug uptake in BALB/c mouse liver at 100 ug/ml, iv after 4 to 48 hrs by high resolution beta radiometric imaging analysis; format: ADME, organism-based; settings: in vivo; outline: as §2
[19] = Ratio of drug level in kidney cortex to muscle in BALB/c mouse at 100 ug/ml, iv after 4 hrs by high resolution beta radiometric imaging analysis; format: ADME, organism-based; settings: in vivo; outline: as §2
[20] = Ratio of drug level in liver to muscle in BALB/c mouse at 100 ug/ml, iv after 4 hrs by high resolution beta radiometric imaging analysis; format: ADME, organism-based; settings: in vivo; outline: as §2
[21] = Drug uptake in BALB/c mouse lungs at 20 ug/ml, administered intranasally up to 4 hrs by high resolution beta radiometric imaging analysis; format: ADME, Lung; settings: in vivo, inhaled_or_intranasal
Outline: (§3)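 BALB/c mice got 20 μg (5 μCi) tritiated compound intranasally. At 4, 30 and 48 h they were anaesthetised with halothane and frozen at −80 °C. Whole-body 20 μm sagittal cryosections were exposed 40 h on a high-resolution β-imager. Regional radioactivity was quantified as counts per mm2 per 40 h by image analysis.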

[22] = Drug excretion in BALB/c mouse urine at 20 ug/ml, administered intranasally after 6 hrs by high resolution beta radiometric imaging analysis; format: ADME; settings: in vivo, inhaled_or_intranasal
[23] = Drug uptake in BALB/c mouse kidney cortex at 20 ug/ml, administered intranasally after 4 to 48 hrs by high resolution beta radiometric imaging analysis relative to iv dosing; format: ADME, organism-based; settings: in vivo, inhaled_or_intranasal; outline: as §3
[24] = Drug uptake in BALB/c mouse kidney at 100ug, iv through bolus administration after 30 hrs by RP-HPLC analysis; format: ADME, organism-based; settings: in vivo
Outline: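 Kidneys were taken 4 and 30 h after iv tritiated compound and homogenised in 1 N HCl. Homogenates were extracted with methanol/0.1% TFA (4:1), lyophilised 48 h and resuspended in water. Samples ran on C18 RP-HPLC with UV (224, 254 nm) and radioactivity detection. Elution was 10 min isocratic at 20% B, then 20–100% B over 15 min (B: acetonitrile, 0.1% TFA).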

Bacillus anthracis [25] = test: In vivo bactericidal activity against encapsulated Bacillus anthracis 9602P spores infected in mouse assessed as increase in time of survival at 20 ug/ml, sc administered for 15 mins to 48 hrs post infection measured for 15 days post dose; format: functional, organism-based
Bacillus anthracis [26] = test: In vivo bactericidal activity against encapsulated Bacillus anthracis 9602P spores infected in mouse assessed as increase in time of survival at 20 ug/ml, administered intranasally for 15 mins to 48 hrs post infection measured for 15 days post dose; format: functional, organism-based
[27] = Tmax in BALB/c mouse at 100ug, iv as bolus administration by liquid scintillation counting; format: ADME, organism-based; settings: in vivo; outline: as §1
Bacillus anthracis [28] = test: Bactericidal activity against Bacillus anthracis 9602P non-germinated spores assessed as colony forming units at 10 ug/ml incubated for 30 mins followed by heating for 30 mins (reference value: 5.28 +/- 0.02 CFU); format: functional
[29] = Selectivity index, ratio of HD100 for sheep RBC to MIC for Staphylococcus aureus ATCC 25923
[30] = Selectivity index, ratio of HD100 for sheep RBC to MIC for Escherichia coli ATCC 25922
[31] = Drug uptake in BALB/c mouse nasopharyngeal duct at 20 ug/ml, administered intranasally at 4 hrs post dose by high resolution beta radiometric imaging analysis; format: ADME; settings: in vivo, inhaled_or_intranasal; outline: as §3
Bacillus anthracis [32] = test: Bactericidal activity against germinating spore form of Bacillus anthracis at 5 ug/ml; format: functional
[33] = Drug uptake in BALB/c mouse kidney cortex at 100 ug, iv after 4 hrs by avidin-peroxidase/HE staining based assay; format: ADME, organism-based; settings: in vivo
[34] = Drug uptake in BALB/c mouse kidney deep medulla at 100 ug, iv after 4 hrs by avidin-peroxidase/HE staining based assay; format: ADME, organism-based; settings: in vivo
[35] = Drug uptake in BALB/c mouse liver at 100 ug, iv after 4 hrs by avidin-peroxidase/HE staining based assay; format: ADME, organism-based; settings: in vivo
[36] = Drug uptake in BALB/c mouse cortical convoluted tubule epithelial cells at 100 ug, iv after 4 hrs by avidin-peroxidase/HE staining based assay; format: ADME, organism-based, Epithelial cell; settings: in vivo
[37] = Drug uptake in BALB/c mouse kidney deep medulla epithelial cells at 100 ug, iv after 4 hrs by avidin-peroxidase/HE staining based assay; format: ADME, organism-based, Epithelial cell; settings: in vivo
[38] = Drug uptake in BALB/c mouse kupffer cells at 100 ug, iv after 4 hrs by avidin-peroxidase/HE staining based assay; format: ADME, organism-based; settings: in vivo
[39] = Stability assessed as trypsin (unknown origin)-mediated compound degradation up to 3 mins by HPLC analysis; format: ADME; settings: human, 0.05 h
[40] = Stability assessed as chymotrypsin(unknown origin)-mediated compound degradation up to 3 mins by HPLC analysis; format: ADME; settings: human, 0.05 h
[41] = Stability assessed as Streptomyces griseus pronase E-mediated compound degradation up to 3 mins by HPLC analysis; format: ADME; settings: 0.05 h
Bacillus anthracis [42] = test: Time required for 50 % bactericidal activity against germinating spore form of Bacillus anthracis 9602P at 20 ug/ml; format: functional
Bacillus anthracis [43] = test: Time required for 50 % bactericidal activity against encapsulated Bacillus anthracis 9602P at 20 ug/ml; format: functional
Bacillus anthracis [44] = test: Time required for 50 % bactericidal activity against nonencapsulated Bacillus anthracis 9602PR at 20 ug/ml; format: functional

CC(C)NC(=O)N[C@H](CNC(=O)N[C@@H](CCCCN)CNC(=O)N[C@H](CNC(=O)N[C@H](CNC(=O)N[C@@H](CCCCN)CNC(=O)N[C@H](CNC(=O)N[C@@H](CCCCN)CNC(=O)N[C@H](CCC(N)=O)C(C)C)Cc1c[nH]c2ccccc12)C(C)C)Cc1c[nH]c2ccccc12)C(C)C
EC50 (Bacillus anthracis [1]): 3.3 µg/mL (≈ 2.38 µM)
EC50 (Bacillus anthracis [2]): 3.25 µg/mL (≈ 2.34 µM)
EC50 (Bacillus anthracis [3]): 6 µg/mL (≈ 4.32 µM)
Time (Bacillus anthracis [4]): 60 s
Time (Bacillus anthracis [5]): 30 s
Time (Bacillus anthracis [6]): 35 s
Time (Bacillus anthracis [7]): <2 min
CC50 at 4 h [8]: 31.1 µg/mL (≈ 22.4 µM)
selectivity ratio [9]: 9.5
Stability [10]: Stable
Stability [11]: Stable
Stability [12]: Stable
alphat1/2 [13]: 3 min
beta t1/2 [14]: 99 min
Drug excretion [15]: 2%
fraction unbound at 4 h, 10 µM [16]: 0.01
Drug uptake [17]: Active
Drug uptake [18]: Active
Ratio [19]: 10
Ratio [20]: 10
Drug uptake [21]: Active
Drug excretion [22]: 2%
Drug uptake [23]: 70%
Drug uptake [24]: 89%
Activity (Bacillus anthracis [25]): Active
Activity (Bacillus anthracis [26]): Active
Tmax [27]: <= 2 min
Activity (Bacillus anthracis [28]): 5.26 CFU
Selectivity Index [29]: 8
Selectivity Index [30]: 8
Drug uptake [31]: Active

CC(C)[C@@H](CCC(N)=O)NC(=O)NC[C@H](CCCCN)NC(=O)NC[C@H](Cc1c[nH]c2ccccc12)NC(=O)NC[C@H](CCCCN)NC(=O)NC[C@@H](NC(=O)NC[C@H](Cc1c[nH]c2ccccc12)NC(=O)NC[C@H](CCCCN)NC(=O)NC[C@@H](NC(=O)NCCSCC(=O)NCCNC(=O)CSCCNC(=O)N[C@H](CNC(=O)N[C@@H](CCCCN)CNC(=O)N[C@H](CNC(=O)N[C@H](CNC(=O)N[C@@H](CCCCN)CNC(=O)N[C@H](CNC(=O)N[C@@H](CCCCN)CNC(=O)N[C@H](CCC(N)=O)C(C)C)Cc1c[nH]c2ccccc12)C(C)C)Cc1c[nH]c2ccccc12)C(C)C)C(C)C)C(C)C
EC50 (Bacillus anthracis [1]): 0.2 µg/mL (≈ 0.0678 µM)
EC50 (Bacillus anthracis [2]): 0.5 µg/mL (≈ 0.169 µM)
Activity (Bacillus anthracis [25]): Active
Activity (Bacillus anthracis [26]): Active

CC(C)[C@@H](CNC(=O)N[C@@H](CCCCN)CNC(=O)N[C@H](CNC(=O)N[C@H](CNC(=O)N[C@@H](CCCCN)CNC(=O)N[C@H](CNC(=O)N[C@@H](CCCCN)CNC(=O)N[C@H](CCC(N)=O)C(C)C)Cc1c[nH]c2ccccc12)C(C)C)Cc1c[nH]c2ccccc12)NC(=O)CCCC[C@@H]1SC[C@@H]2NC(=O)N[C@@H]21
Activity (Bacillus anthracis [32]): 64.8%
Drug uptake [33]: Active
Drug uptake [34]: Active
Drug uptake [35]: Active
Drug uptake [36]: Active
Drug uptake [37]: Active
Drug uptake [38]: Active

Ac-VKWVKWKV-NH2
Stability [39]: Unstable
Stability [40]: Unstable
Stability [41]: Unstable

CC(C)NC(=O)N[C@H](CNC(=O)N[C@@H](CCCCN)CNC(=O)N[C@H](CNC(=O)N[C@H](CCC(=O)N[C@@H](CCCCN)CNC(=O)N[C@H](CNC(=O)N[C@@H](CCCCN)CNC(=O)N[C@H](CCC(N)=O)C(C)C)Cc1c[nH]c2ccccc12)C(C)C)Cc1c[nH]c2ccccc12)C(C)C
EC50 (Bacillus anthracis [1]): 10 µg/mL (≈ 7.21 µM)
EC50 (Bacillus anthracis [2]): 7 µg/mL (≈ 5.05 µM)
EC50 (Bacillus anthracis [3]): 8.5 µg/mL (≈ 6.13 µM)
Time (Bacillus anthracis [42]): 120 s
Time (Bacillus anthracis [43]): 75 s
Time (Bacillus anthracis [44]): 45 s
